# Screening results (PubChem)
# Yeast superoxide – caloric restriction mimetics inhibiting age-related superoxide in yeast. S. cerevisiae aged cells, superoxide DHE fluorescence; active compounds read low. superoxide response (% of plate mean), % at 10 µM. hit rate 0.18% among 330,000. AID 2690;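 active means superoxide response under a set limit, about three screen SD below normal, cut at about 65% in these data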;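 further: yeast aged for seven days with compound at 30 °C before DHE staining; 100% = average MFI of all compound-treated wells on the plate with controls excluded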
# TRPC4 act – activators of mouse TRPC4 channel. Q9QUQ5. HEK293 TRPC4beta/mu-opioid, Fluo4 calcium fluorescence; active compounds read high. B-score at 10 µM. hit rate 0.49% among 310,000;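 active means B-score above 5 SD of library B-scores, and initial fluorescence ratio not above library mean plus 5 SD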;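 further: positive B-score marks a calcium rise read as TRPC4 activation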
#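 Technique: kinetic Fluo4 calcium fluorescence; Test system: TRPC4beta and mu-opioid receptor HEK293 stable cells; Measure: B-scored integrated calcium fluorescence ratio; Benchmarks: low control buffer alone, high control maximal DAMGO; Schedule: 45 min room-temperature Fluo4 loading, 110 s read.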
# TRPC4 PAM – allosteric potentiators of mouse TRPC4 channel. B-score at 10 µM. HEK293 TRPC4beta/mu-opioid, DAMGO EC20, Fluo-4 Ca2+ flux; active compounds read high. hit rate 0.42% among 310,000. Q9QUQ5. AID 2227;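 active means B-score of calcium response area above 5 SD of library B-scores, with initial fluorescence ratio within 5 SD of library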;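 further: B-score of integrated fluorescence ratio over time as area under calcium response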
# TRPC6 inhibitor – inhibitors of mouse TRPC6 channel | Q61143 | HEK293-TRPC6, membrane potential dye, ACh-evoked depolarization; active compounds read low | B-score at 10 µM | hit rate 1.1% among 310,000 | AID 2553;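 active means B-score under library mean minus 3 SD, initial fluorescence not abnormally high, positive integrated signal ratio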;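 further: B-score derived from integrated fluorescence ratio over the kinetic read; more negative B-score means stronger inhibition of depolarization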
# Target sequence (Q61143 whole entry, looked up): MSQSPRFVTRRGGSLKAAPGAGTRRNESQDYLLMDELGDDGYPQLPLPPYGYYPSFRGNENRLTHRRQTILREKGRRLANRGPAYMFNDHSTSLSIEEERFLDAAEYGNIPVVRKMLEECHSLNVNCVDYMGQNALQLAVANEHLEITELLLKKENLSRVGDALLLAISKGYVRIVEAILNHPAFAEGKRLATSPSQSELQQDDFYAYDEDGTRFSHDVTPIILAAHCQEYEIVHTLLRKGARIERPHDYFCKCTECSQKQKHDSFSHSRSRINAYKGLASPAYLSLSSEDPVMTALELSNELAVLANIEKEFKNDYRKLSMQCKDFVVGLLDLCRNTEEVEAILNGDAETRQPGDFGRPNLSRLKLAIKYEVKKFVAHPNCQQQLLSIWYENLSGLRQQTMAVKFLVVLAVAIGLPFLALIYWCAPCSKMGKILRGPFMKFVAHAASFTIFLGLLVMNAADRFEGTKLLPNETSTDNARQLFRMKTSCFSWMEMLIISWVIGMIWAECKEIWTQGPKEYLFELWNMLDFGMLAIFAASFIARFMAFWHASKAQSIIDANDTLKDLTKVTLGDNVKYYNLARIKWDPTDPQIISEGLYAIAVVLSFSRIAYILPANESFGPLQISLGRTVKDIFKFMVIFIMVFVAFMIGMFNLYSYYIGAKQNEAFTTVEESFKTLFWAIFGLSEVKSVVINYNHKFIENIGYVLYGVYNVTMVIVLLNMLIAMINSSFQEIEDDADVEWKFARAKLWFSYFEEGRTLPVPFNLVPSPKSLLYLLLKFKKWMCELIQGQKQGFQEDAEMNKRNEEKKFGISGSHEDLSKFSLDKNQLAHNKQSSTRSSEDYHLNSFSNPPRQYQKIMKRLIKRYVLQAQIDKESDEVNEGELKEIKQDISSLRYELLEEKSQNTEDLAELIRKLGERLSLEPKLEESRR
# TRPC6 activator – activators of mouse TRPC6 channel | hit rate 0.13% among 310,000 | HEK293-TRPC6 membrane potential dye fluorescence; active compounds read high | Q61143 | B-score at 10 µM;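 active means B-score of the integrated fluorescence ratio above library mean plus 3 SD, and starting fluorescence ratio within library mean plus 5 SD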;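 further: higher score means more depolarization so channel activation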
# TRPC4 block – blocks the mouse TRPC4 cation channel; hit rate 0.39% among 300,000; B-score at 10 µM; AID 2247; HEK293 TRPC4beta/mu-opioid, DAMGO-evoked Fluo4 calcium flux; active compounds read low; Q9QUQ5;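 active means B-score over 3 SD under the library average, no early fluorescence shift, positive overall ratio signal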
#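 Assay system: Stable TRPC4beta/mu-opioid receptor HEK293 cells | Reagent: DAMGO in two steps, submaximal then maximal | Compound dosing: Single concentration per test compound | Signal: Fluo4 Ca2+ flux fluorescence | Evaluation: Per-well B score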
# TRPC4 sel inh 2 – second selectivity test of TRPC6 inhibitors: effect on mouse TRPC4; inhibition, % at 10 µM; hit rate 42% among 920; shares compounds with TRPC6 inhibitor; HEK293 TRPC4/MOR, membrane potential dye fluorescence; channel activated by saturating DAMGO dose; AID 2776;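 active means compounds whose fluorescence signal differed from control wells by over 3 SD, either direction, in both duplicate plates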
# TRPC4 spec – selectivity of TRPC6 inhibitors: effect on mouse TRPC4; hit rate 61% among 920; HEK293 TRPC4/mu-opioid, membrane potential fluorescence; shares compounds with TRPC6 inhibitor; activity change, negative = inhibition, % at 10 µM; AID 2777;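 active means rise or fall in signal beyond 3 SD of buffer-only wells in both replicate plates, either sign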;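 further: integrated kinetic ratio of fluorescence range over baseline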
# HEK293 MPD ctr 2-1 – second check of TRPC6 inhibitor effects in parental HEK293 cells | shares compounds with TRPC6 inhibitor | parental HEK293 membrane potential dye fluorescence; maximal acetylcholine challenge after compound addition | signal change vs control, % at 10 µM | hit rate 31% among 920;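 active means membrane potential signal moving either way by over 3 SD of the maximum-effect control, in both duplicate plates, meaning non-specific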
# HEK293 MPD ctr-1 – checks TRPC6 inhibitor effects in parental HEK293 cells. shares compounds with TRPC6 inhibitor. membrane potential signal change, % at 10 µM. parental HEK293 membrane potential dye fluorescence. hit rate 60% among 920;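 active means membrane potential signal shifting up or down by more than 3 SD of buffer-only wells, on both duplicate plates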
# HEK293 MPD ctr-2 – parental HEK293 nonspecific activity of TRPC6 modulators. shares compounds with TRPC6 inhibitor. membrane potential dye fluorescence. membrane potential signal change, % at 10 µM. hit rate 51% among 2,400. AID 488924;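 active means membrane potential signal moves up or down beyond 5 SD from buffer-only wells, on both duplicate plates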
# HEK293 MPD ctr 2-2 – second counter-screen for TRPC6 modulators: effect in parental HEK293 cells. shares compounds with TRPC6 inhibitor. membrane potential dye fluorescence; after compound, maximal acetylcholine stimulation. inhibition, % at 10 µM. hit rate 14% among 2,400. AID 488926;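 active means membrane potential signal drops by more than 5 SD from the mean control signal, in both duplicate plates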;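 further: plate controls were acetylcholine ECmax control wells for no effect and buffer only wells for full effect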
# TRPC4 ctr mod – mouse TRPC4 off-target activity of TRPC6 modulators; shares compounds with TRPC6 inhibitor; HEK293 TRPC4/mu-opioid, membrane potential fluorescence; percent change from control (negative = decrease, positive = increase), % at 10 µM; hit rate 69% among 2,400; AID 488927;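 active means membrane potential signal moved up or down beyond 5 SD of buffer control wells, in both duplicate plates, actives on both sides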;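 further: plate controls were assay buffer wells for no effect and DAMGO maximal-effect wells for full effect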
# TRPC4 ctr inh 2 – second check of whether TRPC6 modulators also affect mouse TRPC4 | hit rate 55% among 2,400 | AID 488928 | HEK293 TRPC4/mu-opioid, membrane potential dye fluorescence; stimulated with maximal-effect DAMGO | inhibition, % at 10 µM | shares compounds with TRPC6 inhibitor;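 active means drop in membrane potential signal beyond 5 SD of the control wells in both duplicate plates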;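 further: TRPC4 counter screen for TRPC6 hits run under conditions tuned for TRPC6 not TRPC4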
# TRPC6 inh conf – mouse TRPC6 inhibitor confirmation; shares compounds with TRPC6 inhibitor; HEK293-TRPC6, membrane potential dye, ACh-evoked depolarization; inhibition, % at 10 µM; hit rate 43% among 3,300; AID 488960;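 active means fluorescence ratio falls more than 5 SD below the full-stimulation control mean, in both duplicate runs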;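 further: integrated fluorescence ratio of peak minus minimum over baseline after agonist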
# TRPC6 act confirm – mouse TRPC6 activator confirmation. hit rate 11% among 2,800. shares compounds with TRPC6 inhibitor. HEK293-TRPC6 membrane potential dye fluorescence, FDSS. activation, % at 10 µM;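 active means ratio signal rise beyond 5 SD above unstimulated control wells' mean, seen in both duplicate runs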;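 further: plate controls were buffer EC0 wells for no effect and acetylcholine ECmax response for full effect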
# The depositor's hits bear a star; i = inactive; . = no result given. A selection: hits, their analogues and other compounds. The true share with any hit is near 2.3%.
SMILES,Yeast superoxide,TRPC4 act,TRPC4 PAM,TRPC6 inhibitor,TRPC6 activator,TRPC4 block,TRPC4 sel inh 2,TRPC4 spec,HEK293 MPD ctr 2-1,HEK293 MPD ctr-1,HEK293 MPD ctr-2,HEK293 MPD ctr 2-2,TRPC4 ctr mod,TRPC4 ctr inh 2,TRPC6 inh conf,TRPC6 act confirm
CC1CN(C2=Nc3cccc4cccc2c34)CC(C)O1 (stereo not given),103,i,i,-7.3*,i,i,.,.,.,.,-152%*,i,-72%*,46%*,58%*,i
CNC(=O)Cn1c(C)cc(=O)c2cccc(C)c21,100,i,i,-6.2*,i,i,.,.,.,.,-398%*,i,-54%*,30%*,i,i
CC(C)(O)C#Cc1ccc(C(=O)N2CCC(CCC(=O)NC3CC3)CC2)cc1,101,i,i,i,i,i,.,.,.,.,.,.,.,.,.,.
COc1ccc(-c2ccc3c(c2)S(=O)(=O)c2cccc(C(=O)NC[C@@H]4CCCO4)c2C3=O)cc1OC,103,.,.,.,.,.,.,.,.,.,.,.,.,.,.,.
Cc1ccc(-n2cccn2)c(CN2CCCC(C(=O)c3ccc4c(c3)OCO4)C2)c1 (stereo not given),102,i,i,-6.8*,i,-8*,.,.,.,.,190%*,i,14%*,83%*,53%*,.
CCOC(=O)c1ccccc1NC(=O)c1c(F)c(F)c(F)c(F)c1F,93,i,i,-6.2*,i,i,.,.,.,.,i,i,i,i,i,i
CC(C)(C)NCC(O)(c1ccc(Cl)cc1)c1ccc(Cl)cc1,104,i,i,i,i,i,.,.,.,.,.,.,.,.,.,.
Cc1ccc(S(=O)(=O)NCC(=O)NCC(=O)OCc2c(F)cccc2Cl)cc1,109,i,i,i,i,i,.,.,.,.,.,.,.,.,.,.
CN(C)CCC#CC(O)(c1ccccc1)c1ccccc1,97,i,i,-5.7*,i,i,.,.,.,.,i,98%*,7.0%*,i,84%*,.
CC(C)NCc1cc(Br)ccc1OCc1ccccc1,97,i,i,-7.2*,12*,i,.,.,.,.,403%*,i,96%*,83%*,81%*,116%*
COc1cc(OC)c(C(=O)N(CCc2ccccc2)Cc2ccccc2)cc1OC,102,i,i,-6.9*,i,i,i,15%*,i,9.0%*,.,.,.,.,i,i
O=c1cc2c(nn1Cc1ccccc1)-c1ccccc1CC2,103,i,i,i,i,i,.,.,.,.,.,.,.,.,.,.
